Legend:
[1] = target: 5-hydroxytryptamine receptor 6 (Homo sapiens) (UniProt P50406); assay: Displacement of [3H]-LSD from human recombinant 5-HT6 receptor expressed in CHO cells at 10^-7 M incubated for 60 mins by microbeta2 scintillation counter relative to control; assay type: cell-based
Procedure, shortened: (§1)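 Radioligand displacement from recombinant human receptor membranes, tested at two final concentrations (10^-6 and 10^-7 M), with scintillation counting. Results were expressed as percent inhibition of specific binding.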

[2] = target: T1, 5-hydroxytryptamine receptor 7 (Homo sapiens, UniProt P34969); assay: biochemical; assay type: cell-based, CHO
[3] = target: 5-hydroxytryptamine receptor 2A (Homo sapiens) (UniProt P28223); details: HEK293, at 0.1 µM
[4] = target: T2, 5-hydroxytryptamine receptor 1A (Homo sapiens, UniProt P08908); assay: Displacement of [3H]-8-OH-DPAT from human recombinant 5-HT1A receptor expressed in HEK293 cells incubated for 60 mins by microbeta2 scintillation counter; assay type: cell-based
T2 sequence (P08908 whole entry): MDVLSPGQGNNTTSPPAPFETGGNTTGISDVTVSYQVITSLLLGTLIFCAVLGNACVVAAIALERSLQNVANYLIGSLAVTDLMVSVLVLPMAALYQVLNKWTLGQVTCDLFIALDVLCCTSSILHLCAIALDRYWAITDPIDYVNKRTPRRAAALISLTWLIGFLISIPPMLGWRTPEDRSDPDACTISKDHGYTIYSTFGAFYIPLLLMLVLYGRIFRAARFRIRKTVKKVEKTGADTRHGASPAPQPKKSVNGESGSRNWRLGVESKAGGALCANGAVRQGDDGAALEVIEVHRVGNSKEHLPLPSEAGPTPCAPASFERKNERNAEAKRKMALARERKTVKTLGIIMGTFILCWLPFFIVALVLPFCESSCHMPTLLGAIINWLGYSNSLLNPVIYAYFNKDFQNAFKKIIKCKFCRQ

[5] = target: 3',5'-cyclic-AMP phosphodiesterase 4B (Homo sapiens) (UniProt Q07343); assay: Inhibition of human recombinant full length N-terminal GST-tagged PDE4B1 expressed in baculovirus infected Sf9 cells at 10^-5 M using cAMP as substrate incubated for 20 mins followed by substrate addition by luciferase assay relative to control
[6] = target: 5-hydroxytryptamine receptor 6 (Homo sapiens) (UniProt P50406); assay: Displacement of [3H]-LSD from human recombinant 5-HT6 receptor expressed in CHO cells at 10^-6 M incubated for 60 mins by microbeta2 scintillation counter relative to control; assay type: cell-based; procedure, shortened: as §1
[7] = target: 5-hydroxytryptamine receptor 2A (Homo sapiens) (UniProt P28223); details: HEK293, at 1 µM
[8] = Metabolic stability in mouse liver microsomes assessed as metabolite formation measured after 30 mins in the presence of NADPH by LC-MS/MS analysis; assay type: ADME, Microsome; details: 0.5 h
Procedure, shortened: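 Compound (20 µM final) was preincubated with mouse liver microsomes (0.4 mg/mL) in 100 mM potassium phosphate, pH 7.4, at 37 °C for 15 min. The reaction was started with an NADPH-regenerating system and sampled at 5, 15 and 30 min. Levallorphan internal standard was added, the reaction was stopped with perchloric acid, and samples were analysed by LC-MS/MS. No-NADPH incubations served as negative controls.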

Mus musculus [9] = assay: Antidepressant activity in Swiss albino mouse assessed as decrease in immobility time at 0.625 to 2.5 mg/kg, ip measured after 60 mins by forced swim test relative to control; assay type: functional; design: scale not given: the % may be the effect or the level left
Procedure, shortened: (§2)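 Male Swiss albino mice (22–26 g), 7–10 per dose, were dosed ip in 1% Tween 80 at 10 ml/kg 60 min before the test. In the Porsolt test, each mouse was placed for 6 min in a cylinder with 6 cm of water at 23–25 °C. Immobility was scored over the last 4 min and compared with vehicle controls by ANOVA/Bonferroni.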

[10] = Selectivity index, ratio of IC50 for human HaCaT cells to IC50 for human SW480 cells
SW480 = assay: Cytotoxicity against human SW480 cells assessed as growth inhibition measured after 72 hrs by MTT assay; assay type: functional, cell-based; details: SW480, 72 h
Procedure, shortened: (§3)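 Cells were seeded at 1 × 10^4 per well: SW480 in MEM, PC3 in RPMI 1640, HaCaT in DMEM high glucose, each with 10% FBS. Compounds were added at 10–140 µM and incubated for 72 h. MTT was then added at 0.5 mg/mL in serum-free medium for 4 h at 37 °C. Formazan was dissolved in DMSO/isopropanol (1:1) and read at 570 nm. IC50 was given in µM; untreated cells served as control.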

Mus musculus [11] = assay: Effect on locomotor activity in Swiss albino mouse at 0.625 to 2.5 mg/kg, ip; assay type: ADME, organism-based; details: in vivo
Procedure, shortened: (§4)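 Male Swiss albino mice were dosed ip in 1% Tween 80 at 10 ml/kg 60 min before testing. Each mouse was placed individually in a cage in a photobeam activity monitor. Ambulation crossings were counted from 2 to 6 min.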

[12] = Selectivity index, ratio of IC50 for human HaCaT cells for human PC3 cells; assay type: toxicity; details: HaCaT cells versus PC3 cells, read-out: Ratio IC50
[13] = target: T1, 5-hydroxytryptamine receptor 7; assay: Agonist activity at human recombinant 5-HT7 receptor expressed in CHOK1 cells by LANCE TR-FRET assay relative to control; assay type: cell-based
Procedure, shortened: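 cAMP assay in CHO-K1 cells expressing human 5-HT7 […], at 2x10^5 cells/ml in HBSS with 5 mM HEPES, IBMX and 0.1% BSA, pH 7.4. Cells were stimulated with the compounds (8 concentrations) for 60 min at room temperature. cAMP was read by LANCE Ultra TR-FRET after 1 h with tracer and antibody. EC50 was obtained by nonlinear regression.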

HaCaT = assay: Cytotoxicity against human HaCaT cells assessed as growth inhibition measured after 72 hrs by MTT assay; assay type: cell-based; procedure, shortened: as §3
[14] = target: T1, 5-hydroxytryptamine receptor 7; assay: Antagonist activity at human recombinant 5-HT7 receptor expressed in CHOK1 cells assessed as equilibrium binding constant measured after 60 mins in the presence of serotonin by LANCE TR-FRET assay; assay type: cell-based
[15] = target: T1, 5-hydroxytryptamine receptor 7; assay: Antagonist activity at human recombinant 5-HT7 receptor expressed in CHOK1 cells measured after 60 mins in the presence of serotonin by LANCE TR-FRET assay; assay type: cell-based
in vitro [16] = details: CD1, mouse, liver microsomes
PC-3 = assay: Cytotoxicity against human PC3 cells assessed as growth inhibition measured after 72 hrs by MTT assay; assay type: functional, cell-based; details: PC-3, 72 h; procedure, shortened: as §3
[17] = target: T3, 5-hydroxytryptamine receptor 1A (Homo sapiens) (UniProt P08908); assay: Antagonist activity at human recombinant 5-HT1A receptor expressed in CHOK1 cells incubated for 25 mins followed by addition of […] by microbeta2 scintillation counter relative to control; assay type: cell-based
T3 sequence (whole entry): T2 sequence (P08908 whole entry)
Procedure, shortened: (§5)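 Aequorin Ca2+ assay in antagonist mode in CHO-K1 cells expressing human 5-HT1A, Gα16 and mitochondrial aequorin, loaded with 5 μM coelenterazine h. Cells were injected onto the compounds (8–10 concentrations) and incubated for 25 min.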

[18] = target: T3, 5-hydroxytryptamine receptor 1A (Homo sapiens); assay: Agonist activity at human recombinant 5-HT1A receptor expressed in CHOK1 cells measured after 1 hr by microbeta2 scintillation counter relative to control; assay type: cell-based
Procedure, shortened: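 Aequorin Ca2+ assay in CHO-K1 cells coexpressing mitochondrial aequorin, human 5-HT1A and Gα16. Thawed cells were loaded with coelenterazine h (5 μM final) for 16 h at 16 °C in the dark with agitation, then diluted to 5000 cells/ml. After 1 h they were injected onto the compounds (8–10 concentrations) and luminescence was recorded for 30 s.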

in vitro [19] = details: CD1, mouse, liver microsomes; remark: listed apart in the source
[20] = target: T2, 5-hydroxytryptamine receptor 1A; assay: Antagonist activity at human recombinant 5-HT1A receptor expressed in CHOK1 cells incubated for 25 mins followed by addition of methiothepin by microbeta2 scintillation counter; assay type: cell-based; procedure, shortened: as §5
[21] = target: T3, 5-hydroxytryptamine receptor 1A (Homo sapiens); assay: Antagonist activity at human recombinant 5-HT1A receptor expressed in CHOK1 cells assessed as equilibrium binding constant incubated for 25 mins followed by addition of methiothepin by microbeta2 scintillation counter; assay type: cell-based; details: in the assay text read “serotonin” for “methiothepin”; procedure, shortened: as §5
[22] = target: T1, 5-hydroxytryptamine receptor 7; assay: Antagonist activity at human recombinant 5-HT7 receptor expressed in CHOK1 cells measured after 60 mins in the presence of serotonin by LANCE TR-FRET assay relative to control; assay type: cell-based
Mus musculus [23] = assay: Antidepressant activity in Swiss albino mouse assessed as decrease in immobility time at 0.625 mg/kg, ip measured after 60 mins by forced swim test relative to control; assay type: functional; design: scale not given: the % may be the effect or the level left; procedure, shortened: as §2
Mus musculus [24] = assay: Effect on locomotor activity in Swiss albino mouse at 0.625 mg/kg, ip; assay type: ADME, organism-based; details: in vivo; procedure, shortened: as §4
[25] = target: 3',5'-cyclic-AMP phosphodiesterase 4B (Homo sapiens) (UniProt Q07343); details: Sf9, 10^-5.5 M
[26] = in the assay text read “serotonin” for “methiothepin”, read-out: IC50

5-hydroxytryptamine receptor 2A (Homo sapiens), sequence (P28223 whole entry): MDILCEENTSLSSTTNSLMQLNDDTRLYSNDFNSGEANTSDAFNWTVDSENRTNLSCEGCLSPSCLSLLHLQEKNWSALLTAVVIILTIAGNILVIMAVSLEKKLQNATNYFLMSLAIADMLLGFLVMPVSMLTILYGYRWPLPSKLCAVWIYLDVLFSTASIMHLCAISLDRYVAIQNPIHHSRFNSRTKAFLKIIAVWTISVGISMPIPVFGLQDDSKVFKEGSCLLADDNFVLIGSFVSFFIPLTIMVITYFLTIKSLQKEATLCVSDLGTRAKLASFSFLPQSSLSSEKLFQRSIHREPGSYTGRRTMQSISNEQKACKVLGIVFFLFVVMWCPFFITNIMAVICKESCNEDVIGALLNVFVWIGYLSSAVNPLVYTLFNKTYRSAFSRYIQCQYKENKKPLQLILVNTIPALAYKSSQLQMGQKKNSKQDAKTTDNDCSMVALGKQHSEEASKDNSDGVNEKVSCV
T1 sequence (P34969 whole entry): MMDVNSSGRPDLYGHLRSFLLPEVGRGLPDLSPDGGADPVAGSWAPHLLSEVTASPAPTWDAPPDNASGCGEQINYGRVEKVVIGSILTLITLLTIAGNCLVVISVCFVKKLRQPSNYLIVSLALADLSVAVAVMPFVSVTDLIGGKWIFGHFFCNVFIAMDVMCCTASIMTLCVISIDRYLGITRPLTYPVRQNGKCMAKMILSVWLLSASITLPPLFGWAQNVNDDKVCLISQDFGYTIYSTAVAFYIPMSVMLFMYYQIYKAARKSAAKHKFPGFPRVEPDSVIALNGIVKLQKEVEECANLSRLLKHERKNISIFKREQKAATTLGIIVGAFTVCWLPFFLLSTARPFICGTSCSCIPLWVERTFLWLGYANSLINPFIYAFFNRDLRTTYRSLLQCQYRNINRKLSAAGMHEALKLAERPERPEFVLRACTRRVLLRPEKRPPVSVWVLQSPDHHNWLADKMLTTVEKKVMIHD
5-hydroxytryptamine receptor 6 (Homo sapiens), sequence (P50406 whole entry): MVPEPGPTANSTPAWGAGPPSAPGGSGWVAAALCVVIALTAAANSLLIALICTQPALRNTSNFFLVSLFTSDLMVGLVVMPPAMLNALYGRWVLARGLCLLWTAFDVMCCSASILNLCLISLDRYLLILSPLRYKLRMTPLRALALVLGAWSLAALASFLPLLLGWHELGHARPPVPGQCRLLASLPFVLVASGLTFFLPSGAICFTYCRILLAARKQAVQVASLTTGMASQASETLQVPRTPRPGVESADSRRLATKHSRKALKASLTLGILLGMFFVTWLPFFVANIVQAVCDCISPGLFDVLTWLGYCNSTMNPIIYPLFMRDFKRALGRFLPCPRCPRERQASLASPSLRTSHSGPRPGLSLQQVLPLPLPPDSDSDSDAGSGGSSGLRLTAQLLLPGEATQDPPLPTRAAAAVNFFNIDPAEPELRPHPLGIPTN
3',5'-cyclic-AMP phosphodiesterase 4B (Homo sapiens), sequence (Q07343 whole entry): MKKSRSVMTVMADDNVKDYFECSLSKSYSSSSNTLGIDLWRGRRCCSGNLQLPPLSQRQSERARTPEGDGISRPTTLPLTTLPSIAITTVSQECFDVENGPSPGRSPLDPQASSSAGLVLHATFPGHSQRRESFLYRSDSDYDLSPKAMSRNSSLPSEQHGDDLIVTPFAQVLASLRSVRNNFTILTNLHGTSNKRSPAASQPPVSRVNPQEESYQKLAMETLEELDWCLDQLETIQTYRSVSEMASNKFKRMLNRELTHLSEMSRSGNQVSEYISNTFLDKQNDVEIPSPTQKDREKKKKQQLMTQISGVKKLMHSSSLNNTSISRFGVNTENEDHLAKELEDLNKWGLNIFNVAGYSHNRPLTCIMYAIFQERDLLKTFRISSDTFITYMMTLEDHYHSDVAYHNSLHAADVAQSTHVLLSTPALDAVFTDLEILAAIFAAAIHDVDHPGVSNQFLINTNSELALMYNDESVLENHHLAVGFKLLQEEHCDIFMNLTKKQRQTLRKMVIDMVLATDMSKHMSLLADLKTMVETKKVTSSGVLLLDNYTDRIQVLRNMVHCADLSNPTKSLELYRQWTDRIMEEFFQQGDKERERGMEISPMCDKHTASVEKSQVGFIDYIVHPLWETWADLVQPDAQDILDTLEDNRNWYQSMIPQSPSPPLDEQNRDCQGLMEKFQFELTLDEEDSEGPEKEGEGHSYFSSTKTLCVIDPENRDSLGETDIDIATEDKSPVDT

SMILES | inhibition [1] | Ki [2] | inhibition [3] | Ki [4] | inhibition [5] | inhibition [6] | inhibition [7] | Emax [22] | also measured
COc1ccc(/C=C2\NC(=O)N(CCCN3CCN(c4ncccn4)CC3)C2=O)cc1OC | 8% | 74 nM | 23% | 12 nM | 1% | 15% | 78% | – | –
COc1ccc(/C=C2\NC(=O)N(CCCCN3CCN(c4cccc(Cl)c4Cl)CC3)C2=O)cc1OC | 6% | 0.8 nM | 82% | 0.2 nM | 5% | 82% | 98% | 37% | Ratio IC50 [10]: 1.16; IC50 (SW480): 255000 nM; selectivity ratio [12]: 1.31; Emax [13]: 13%; IC50 (HaCaT): 296000 nM; Kb [14]: 54.3 nM; IC50 [15]: 163 nM; IC50 (PC-3): 227000 nM; Emax [17]: 15%; Emax [18]: 12%; Activity (Mus musculus [23]): 27%; IC50 [20, 26]: 39 nM; Activity (Mus musculus [24]): Non-Toxic; Kb [21]: 1.3 nM
COc1ccc(/C=C2\NC(=O)N(CCCCN3CCN(c4ncccn4)CC3)C2=O)cc1OC | 0% | 933 nM | 0% | 45 nM | 14% | 0% | 41% | – | –
CSc1ccc2c(c1)C(N1CCN(C)CC1)Cc1ccccc1S2 (stereo not given) | 99% | – | – | – | – | 99% | – | – | –
COc1ccc(C2CNC(=O)C2)cc1OC1CCCC1 (stereo not given) | – | – | – | – | – | – | – | – | inhibition [25]: 84%
CC1CCN(CC[C@H]2CCCN2S(=O)(=O)c2cccc(O)c2)CC1 | – | – | – | – | – | – | – | 8% | –
COc1ccc(/C=C2\NC(=O)N(CCCCN3CCN(c4ccccc4OC)CC3)C2=O)cc1OC | 0% | 16 nM | 31% | 7 nM | 8% | 9% | 87% | – | –

The next lines start with results.

inhibition [1] | Ki [2] | inhibition [3] | Ki [4] | inhibition [5] | inhibition [6] | inhibition [7] | Emax [22] | SMILES | also measured
0% | 1 nM | 50% | 1 nM | 14% | 5% | 95% | 33% | COc1ccc(/C=C2\NC(=O)N(CCCCN3CCN(c4ccccc4OC)CC3)C2=O)cc1OC1CCCC1 | Drug metabolism [8]: Metabolite_Detected; Activity (Mus musculus [9]): 30%; Ratio IC50 [10]: 0.81; IC50 (SW480): 185000 nM; Activity (Mus musculus [11]): Non-Toxic; selectivity ratio [12]: 0.59; Emax [13]: 14%; IC50 (HaCaT): 151000 nM; Kb [14]: 73 nM; IC50 [15]: 219 nM; half-life (in vitro [16]): 12.8 min; IC50 (PC-3): 254000 nM; Emax [17]: 3%; Emax [18]: 6%; microsomal CLint (in vitro [19]): 136 µL/min/mg; IC50 [20, 26]: 54 nM; IC50 ([20]; read-out: pIC50 (converted)): 61.7 nM; Kb [21]: 1.7 nM
8% | 125 nM | 39% | 132 nM | 3% | 34% | 90% | – | COc1ccc(/C=C2\NC(=O)N(CCCCN3CCN(c4cccc(Cl)c4Cl)CC3)C2=O)cc1OC1CCCC1 | –
